{"data": "Assay results gathered from unrelated publications", "cell line": "IGROV-1", "read-out": "cell growth or viability", "note": "Compare with care: the assays were run in different laboratories."}
{"SMILES": "COc1cccc(Oc2ccccc2NC(=O)CNC(=O)c2cccc3ccccc23)c1", "method": "SRB", "time": "48 h", "endpoint": "GI50", "result": "1050 nM"}
{"SMILES": "COc1ccc(-c2ccc(-c3ccc(C(=N)N)nc3)s2)cc1Cl", "method": "SRB", "endpoint": "GI50", "result": "1780 nM"}
{"SMILES": "Cc1cc(C)n(C(=S)[S][Au][PH](CCCCCC[PH]([Au][S]C(=S)n2nc(C)cc2C)(c2ccccc2)c2ccccc2)(c2ccccc2)c2ccccc2)n1", "endpoint": "GI50", "result": "1190 nM"}
{"SMILES": "COc1ccc(C(=O)/C=C/c2cccc3ccccc23)cc1S(N)(=O)=O", "method": "SRB", "time": "48 h", "endpoint": "GI50", "result": "2300 nM"}
{"SMILES": "COc1ccc(-c2ccc(-c3ccc(C(=N)N)nc3)s2)cc1", "method": "SRB", "endpoint": "GI50", "result": "1840 nM"}
{"SMILES": "COc1ccc(C(=O)/C=C/c2ccc3c(c2)OCCO3)cc1S(N)(=O)=O", "method": "SRB", "concentration": "10 µM", "endpoint": "inhibition", "result": "36%"}
{"SMILES": "S=C([S][Au-][P+](CCCCCC[P+]([Au-][S]C(=S)n1cccn1)(c1ccccc1)c1ccccc1)(c1ccccc1)c1ccccc1)n1cccn1", "endpoint": "GI50", "result": "2260 nM"}
{"SMILES": "COc1cc2c3cc1Oc1c(OC)c(OC)cc4c1[C@@H](Cc1ccc(O)c(c1)Oc1ccc(cc1)C[C@@H]3N(C)CC2)N(C)CC4", "time": "72 h", "endpoint": "IC50", "result": "29600 nM"}
